pIC50: −log10 of the molar value. Calls of active or inactive are those of the source. The rule behind the calls is not given here.
Experiments:
[1] = Growth inhibition of human KYSE-150 cells after 48 hrs by MTT assay; type: functional; settings: KYSE-150, 48 h
How it was run: (§1)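 Cells were seeded at 5000/well in RPMI 1640 with 10% FBS and allowed to attach overnight, then exposed for 48 h at 37 °C in 5% CO2. MTT was added for 3 h, and the dye was solubilized in HCl–2-propanol and read at 560 nm (reference 750 nm).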

[2] = target: T1, Lysine-specific demethylase 2A (Homo sapiens, UniProt Q9Y2K7); experiment: Inhibition of KDM2A (unknown origin)
T1 sequence (Q9Y2K7 whole entry): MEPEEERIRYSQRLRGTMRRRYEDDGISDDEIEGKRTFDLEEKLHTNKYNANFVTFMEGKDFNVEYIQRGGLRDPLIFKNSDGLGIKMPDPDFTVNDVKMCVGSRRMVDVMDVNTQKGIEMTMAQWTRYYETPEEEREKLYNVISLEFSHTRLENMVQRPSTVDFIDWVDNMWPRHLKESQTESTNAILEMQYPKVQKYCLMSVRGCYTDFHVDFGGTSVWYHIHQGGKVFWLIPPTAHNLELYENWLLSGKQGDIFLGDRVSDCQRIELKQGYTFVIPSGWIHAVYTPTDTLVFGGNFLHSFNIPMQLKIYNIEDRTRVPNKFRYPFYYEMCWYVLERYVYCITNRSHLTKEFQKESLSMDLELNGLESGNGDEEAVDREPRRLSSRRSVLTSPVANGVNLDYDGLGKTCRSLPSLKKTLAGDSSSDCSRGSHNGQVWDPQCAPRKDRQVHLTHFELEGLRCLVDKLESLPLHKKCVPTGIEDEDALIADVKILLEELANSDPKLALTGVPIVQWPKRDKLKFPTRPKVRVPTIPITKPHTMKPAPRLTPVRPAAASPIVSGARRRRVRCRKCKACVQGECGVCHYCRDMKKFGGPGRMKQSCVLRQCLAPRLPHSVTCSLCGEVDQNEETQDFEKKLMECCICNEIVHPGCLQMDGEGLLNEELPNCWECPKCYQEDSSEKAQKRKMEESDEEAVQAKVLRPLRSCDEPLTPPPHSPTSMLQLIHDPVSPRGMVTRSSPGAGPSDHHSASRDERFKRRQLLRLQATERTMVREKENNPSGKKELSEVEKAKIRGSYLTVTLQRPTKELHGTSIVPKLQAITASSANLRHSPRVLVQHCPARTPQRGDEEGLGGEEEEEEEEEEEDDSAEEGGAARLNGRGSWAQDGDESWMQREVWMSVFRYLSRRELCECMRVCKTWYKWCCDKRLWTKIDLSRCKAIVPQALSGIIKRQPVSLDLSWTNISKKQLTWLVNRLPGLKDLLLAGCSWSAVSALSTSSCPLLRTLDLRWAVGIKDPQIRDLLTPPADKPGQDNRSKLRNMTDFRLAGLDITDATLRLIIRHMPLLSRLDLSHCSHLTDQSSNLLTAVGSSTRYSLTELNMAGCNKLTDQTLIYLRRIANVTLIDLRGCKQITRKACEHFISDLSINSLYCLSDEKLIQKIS

[3] = target: T2, Lysine-specific demethylase 4C (Homo sapiens, UniProt Q9H3R0); experiment: Inhibition of KDM4C (unknown origin) using H3K9me3 peptide and 2-oxoglutarate as substrate after 1 hr by FDH-coupled assay
T2 sequence (Q9H3R0 whole entry): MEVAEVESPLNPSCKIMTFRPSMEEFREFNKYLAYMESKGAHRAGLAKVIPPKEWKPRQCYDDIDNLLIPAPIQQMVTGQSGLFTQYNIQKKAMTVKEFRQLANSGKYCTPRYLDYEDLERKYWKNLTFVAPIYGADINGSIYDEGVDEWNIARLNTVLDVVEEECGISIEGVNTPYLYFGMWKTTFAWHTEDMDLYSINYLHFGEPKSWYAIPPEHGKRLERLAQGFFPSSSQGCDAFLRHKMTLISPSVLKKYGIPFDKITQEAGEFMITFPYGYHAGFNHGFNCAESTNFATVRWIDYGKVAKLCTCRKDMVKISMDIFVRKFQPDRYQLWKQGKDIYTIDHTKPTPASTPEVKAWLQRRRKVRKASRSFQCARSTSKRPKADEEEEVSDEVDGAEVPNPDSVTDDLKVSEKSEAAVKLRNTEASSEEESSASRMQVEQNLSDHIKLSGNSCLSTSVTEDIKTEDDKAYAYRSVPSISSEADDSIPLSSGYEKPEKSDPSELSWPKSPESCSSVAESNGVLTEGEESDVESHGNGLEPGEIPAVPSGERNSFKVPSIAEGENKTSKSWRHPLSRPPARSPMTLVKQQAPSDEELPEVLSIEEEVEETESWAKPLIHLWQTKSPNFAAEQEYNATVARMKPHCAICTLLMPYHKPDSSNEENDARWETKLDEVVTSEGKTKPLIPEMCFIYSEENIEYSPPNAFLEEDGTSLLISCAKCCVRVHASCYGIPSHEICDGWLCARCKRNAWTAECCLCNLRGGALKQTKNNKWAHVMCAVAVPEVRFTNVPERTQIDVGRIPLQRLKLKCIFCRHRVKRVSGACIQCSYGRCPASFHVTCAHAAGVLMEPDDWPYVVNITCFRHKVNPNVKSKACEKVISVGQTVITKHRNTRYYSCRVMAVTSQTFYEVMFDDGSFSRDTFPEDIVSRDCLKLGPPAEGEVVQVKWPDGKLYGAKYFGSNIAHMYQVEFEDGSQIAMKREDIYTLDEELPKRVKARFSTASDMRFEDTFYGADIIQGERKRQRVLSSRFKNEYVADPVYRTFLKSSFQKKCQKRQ

[4] = target: Lysine-specific demethylase 5A (Homo sapiens, UniProt P29375); experiment: Inhibition of KDM5A (unknown origin) using H3K4me3 peptide and 2-oxoglutarate as substrate after 1 hr by FDH-coupled assay
Chain of Lysine-specific demethylase 5A (P29375 whole entry): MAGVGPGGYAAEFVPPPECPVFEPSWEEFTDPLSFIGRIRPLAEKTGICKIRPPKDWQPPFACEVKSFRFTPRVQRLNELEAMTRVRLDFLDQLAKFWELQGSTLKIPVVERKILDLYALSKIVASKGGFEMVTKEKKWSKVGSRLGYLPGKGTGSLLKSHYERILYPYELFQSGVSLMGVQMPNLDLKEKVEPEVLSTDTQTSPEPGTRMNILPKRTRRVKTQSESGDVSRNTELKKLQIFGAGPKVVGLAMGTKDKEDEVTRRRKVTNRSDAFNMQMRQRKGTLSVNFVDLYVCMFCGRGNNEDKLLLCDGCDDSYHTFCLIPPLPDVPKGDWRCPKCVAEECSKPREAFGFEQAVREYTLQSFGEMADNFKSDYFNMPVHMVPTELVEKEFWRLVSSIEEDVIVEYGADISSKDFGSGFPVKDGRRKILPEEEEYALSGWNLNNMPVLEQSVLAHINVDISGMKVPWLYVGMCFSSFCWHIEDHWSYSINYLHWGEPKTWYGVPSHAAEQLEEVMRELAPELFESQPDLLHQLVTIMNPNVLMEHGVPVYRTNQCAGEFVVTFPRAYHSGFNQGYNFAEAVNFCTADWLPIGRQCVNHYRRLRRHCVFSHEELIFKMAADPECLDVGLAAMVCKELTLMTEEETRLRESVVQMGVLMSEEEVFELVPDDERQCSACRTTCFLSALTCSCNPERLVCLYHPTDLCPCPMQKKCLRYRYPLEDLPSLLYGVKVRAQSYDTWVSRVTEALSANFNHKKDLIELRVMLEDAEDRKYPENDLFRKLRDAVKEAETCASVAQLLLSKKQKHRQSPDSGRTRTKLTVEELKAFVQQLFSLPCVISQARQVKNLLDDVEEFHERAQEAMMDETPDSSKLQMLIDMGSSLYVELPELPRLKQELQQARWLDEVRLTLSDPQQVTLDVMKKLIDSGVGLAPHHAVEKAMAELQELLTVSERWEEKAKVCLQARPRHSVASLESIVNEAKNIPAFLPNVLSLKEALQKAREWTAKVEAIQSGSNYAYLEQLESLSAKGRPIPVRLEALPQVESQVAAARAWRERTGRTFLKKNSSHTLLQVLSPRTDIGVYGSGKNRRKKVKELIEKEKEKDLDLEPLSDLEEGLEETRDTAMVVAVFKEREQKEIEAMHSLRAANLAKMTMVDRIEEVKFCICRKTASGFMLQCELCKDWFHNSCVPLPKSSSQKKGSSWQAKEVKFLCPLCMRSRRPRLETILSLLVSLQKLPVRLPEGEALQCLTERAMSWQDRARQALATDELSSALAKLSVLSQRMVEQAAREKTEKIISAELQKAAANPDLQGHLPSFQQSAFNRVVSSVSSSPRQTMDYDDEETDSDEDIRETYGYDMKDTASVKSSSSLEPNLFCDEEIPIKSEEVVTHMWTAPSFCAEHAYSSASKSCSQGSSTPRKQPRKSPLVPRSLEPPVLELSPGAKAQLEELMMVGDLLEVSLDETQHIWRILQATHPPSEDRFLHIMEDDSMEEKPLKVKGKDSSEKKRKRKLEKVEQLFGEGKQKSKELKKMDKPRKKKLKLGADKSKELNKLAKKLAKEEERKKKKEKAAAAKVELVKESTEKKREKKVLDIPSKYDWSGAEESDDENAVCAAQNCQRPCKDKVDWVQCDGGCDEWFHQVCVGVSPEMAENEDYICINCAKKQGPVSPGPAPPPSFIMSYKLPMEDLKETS
How it was run: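 Run as the FDH-coupled KDM4C format, with compounds in DMSO and activity relative to a DMSO control. KDM4A was used at 0.37 mg/mL final with H3K9me3 peptide. KDM5A was used at 0.64 mg/mL final with H3K4me3 peptide. Values are means of two experiments.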

[5] = target: T3, Lysine-specific demethylase 7A/7B (Homo sapiens) (UniProt Q9UPP1+Q6ZMT4); experiment: Inhibition of KDM7A/7B in human KYSE-150 cells assessed as H3K27me2 level at GI50 after 24 hrs by Western blot analysis; type: cell-based
T3 sequence (Q6ZMT4 whole entry, looked up): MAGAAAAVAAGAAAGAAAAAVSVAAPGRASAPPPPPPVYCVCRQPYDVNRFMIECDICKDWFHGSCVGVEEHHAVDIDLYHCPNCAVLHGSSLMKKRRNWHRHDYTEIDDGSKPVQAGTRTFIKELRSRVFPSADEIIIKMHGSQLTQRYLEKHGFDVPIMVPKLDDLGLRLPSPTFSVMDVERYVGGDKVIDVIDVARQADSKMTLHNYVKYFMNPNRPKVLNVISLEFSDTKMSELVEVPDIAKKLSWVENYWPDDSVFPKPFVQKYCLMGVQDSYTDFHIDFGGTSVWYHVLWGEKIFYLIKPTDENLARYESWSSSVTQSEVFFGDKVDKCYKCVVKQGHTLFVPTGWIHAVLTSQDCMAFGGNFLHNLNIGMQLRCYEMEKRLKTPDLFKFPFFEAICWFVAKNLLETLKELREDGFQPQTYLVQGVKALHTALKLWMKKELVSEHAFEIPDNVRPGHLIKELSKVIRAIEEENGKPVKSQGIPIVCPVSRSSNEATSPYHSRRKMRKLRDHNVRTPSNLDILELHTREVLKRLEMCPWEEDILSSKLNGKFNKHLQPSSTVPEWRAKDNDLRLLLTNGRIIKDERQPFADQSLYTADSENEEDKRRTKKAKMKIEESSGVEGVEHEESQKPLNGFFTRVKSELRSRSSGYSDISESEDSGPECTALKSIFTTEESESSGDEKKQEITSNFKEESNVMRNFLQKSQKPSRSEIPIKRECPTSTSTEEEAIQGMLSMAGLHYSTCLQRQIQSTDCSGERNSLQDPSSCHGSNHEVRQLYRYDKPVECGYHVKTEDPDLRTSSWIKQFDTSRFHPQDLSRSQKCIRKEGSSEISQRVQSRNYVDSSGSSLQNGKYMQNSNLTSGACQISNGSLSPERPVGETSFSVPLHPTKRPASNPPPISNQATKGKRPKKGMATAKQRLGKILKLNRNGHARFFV
T3 sequence (Q9UPP1 whole entry, looked up): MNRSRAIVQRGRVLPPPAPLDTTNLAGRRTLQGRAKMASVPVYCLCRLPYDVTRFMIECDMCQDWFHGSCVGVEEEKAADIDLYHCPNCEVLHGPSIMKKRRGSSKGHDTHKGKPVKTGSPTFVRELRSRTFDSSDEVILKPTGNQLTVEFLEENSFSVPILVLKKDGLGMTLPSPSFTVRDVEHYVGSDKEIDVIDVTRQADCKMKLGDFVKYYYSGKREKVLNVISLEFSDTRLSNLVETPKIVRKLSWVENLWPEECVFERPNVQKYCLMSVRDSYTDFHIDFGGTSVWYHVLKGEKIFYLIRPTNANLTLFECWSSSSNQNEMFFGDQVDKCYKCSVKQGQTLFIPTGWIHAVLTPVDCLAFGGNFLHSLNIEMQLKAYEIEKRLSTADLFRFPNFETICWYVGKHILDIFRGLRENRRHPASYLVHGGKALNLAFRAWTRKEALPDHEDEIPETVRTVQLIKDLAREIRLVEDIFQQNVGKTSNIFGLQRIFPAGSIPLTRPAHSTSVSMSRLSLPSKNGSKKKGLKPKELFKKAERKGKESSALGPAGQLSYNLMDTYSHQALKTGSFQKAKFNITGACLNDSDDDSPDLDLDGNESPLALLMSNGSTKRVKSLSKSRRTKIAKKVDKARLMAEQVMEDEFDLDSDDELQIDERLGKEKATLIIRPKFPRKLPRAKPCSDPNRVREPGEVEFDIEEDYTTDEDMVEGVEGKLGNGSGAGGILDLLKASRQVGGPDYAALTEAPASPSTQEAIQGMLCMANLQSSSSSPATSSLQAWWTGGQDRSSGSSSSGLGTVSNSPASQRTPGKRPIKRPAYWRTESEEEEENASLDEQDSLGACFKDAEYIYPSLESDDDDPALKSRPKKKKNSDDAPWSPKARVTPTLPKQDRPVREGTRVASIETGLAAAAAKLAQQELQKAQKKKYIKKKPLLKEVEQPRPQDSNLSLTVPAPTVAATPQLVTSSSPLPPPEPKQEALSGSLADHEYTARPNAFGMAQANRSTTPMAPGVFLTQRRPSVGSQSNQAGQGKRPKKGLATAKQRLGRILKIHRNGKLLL
How it was run: (§2)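 Cells (5×10^5) were treated for 24 h in OPTI-MEM and lysed in SDS buffer. Equal protein amounts, set by Bradford assay, were resolved on 4–20% SDS-PAGE and blotted. Blots were probed with anti-H3K27me2 (1:1000) and anti-H3 (1:100000) as loading reference, detected with an HRP secondary antibody, and visualized by ECL.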

N2a = experiment: Growth inhibition of mouse N2A cells after 48 hrs by MTT assay; type: functional; how it was run: as §1
[6] = target: T3, Lysine-specific demethylase 7A/7B (Homo sapiens); experiment: Inhibition of KDM7A/7B in human HeLa cells assessed as H3K27me2 level at GI50 after 24 hrs by Western blot analysis; type: cell-based; how it was run: as §2

| pIC50 [2] | pIC50 [3] | pIC50 [4] | inhibition [5] | inhibition [6] | Structure (SMILES) | GI50 [1] [µM] | GI50 (N2a) [µM] |
| --- | --- | --- | --- | --- | --- | --- | --- |
| 6.70 | 5.66 | 4.89 |  |  | CN(C)CCCCCCCCC(=O)N(O)CCC(=O)O | > 470 |  |
| 5.17 | 4.08 | 4.26 | Active | Active | O=C(O)CCN(O)C(=O)CCCCCCCCC1CC1 | 16 | 86 |

— ChEMBL document CHEMBL2424657, “Identification of the KDM2/7 histone lysine demethylase subfamily inhibitor and its antiproliferative activity” (J Med Chem, 2013)
